According to ChEMBL document CHEMBL1123702, “Functionalized DL-amino acid derivatives. Potent new agents for the treatment of epilepsy” (J Med Chem, 1987):
Non-standard residues stand in square brackets, D forms with d. Residues, ends and D or L forms follow the SMILES beside them. ξ: configuration not given here. *: point of attachment. NHBn = c1ccc(CN*)cc1; ξA = CC(N)C(=O)O

Assays:
Mus musculus [1] = experiment: Anticonvulsant activity was determined by subcutaneous picrotoxin test (CD97=3.15 mg/kg) (Phase V Pharmacological Evaluation); format: functional; settings: sc
Mus musculus [2] = experiment: Anticonvulsant activity was determined by subcutaneous Metrazol-induced convulsions (sc MET)(Phase V Pharmacological Evaluation); format: functional
Procedure, shortened: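 Mice, normally eight per dose; Metrazol 85 mg/kg (CD97) as 0.5% solution sc in posterior midline. Animals isolated and observed 30 min; protection: no threshold seizure (a clonic spasm episode of at least 5 s).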

Mus musculus [3] = experiment: Anticonvulsant activity was determined by subcutaneous Metrazol-induced convulsions seizure test (Phase II Pharmacological Evaluation); format: functional; settings: sc
Procedure, shortened: (§1)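 MES protection: hind-limb tonic extension abolished; saline drop in eye before electrodes. sc Met: pentylenetetrazole 85 mg/kg as 0.5% solution sc in posterior midline, 30 min observation; protection: no clonic spasm episode of at least 5 s. Rotarod toxicity: falling off a 1-in. rod at 6 rpm within 1 min. PI = TD50/MES ED50.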

Mus musculus [4] = experiment: Anticonvulsant activity was determined by subcutaneous Metrazol-induced convulsions seizure test (Phase IV Pharmacological Evaluation); format: functional; settings: sc
Procedure, shortened: (§2)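 MES protection: hind-limb tonic extension abolished. sc Met: pentylenetetrazole 85 mg/kg as 0.5% solution sc, 30 min observation; protection: no threshold clonic seizure of 5 s or more. Toxicity: failing to stay 1 min on a 6 rpm rod. PI = TD50/MES ED50.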

Mus musculus [5] = experiment: Anticonvulsant activity was determined by subcutaneous bicuculline test (CD97=2.70 mg/kg) (Phase V Pharmacological Evaluation); format: functional; settings: sc
[6] = Neurologic toxicity activity was determined by rotarod toxicity test (Phase II Pharmacological Evaluation); format: organism-based; settings: mouse, in vivo
[7] = Neurologic toxicity activity was determined by rotarod toxicity test (Phase IV Pharmacological Evaluation); format: organism-based; settings: mouse, in vivo
Mus musculus [8] = experiment: Anticonvulsant against s.c. Metrazol-induced convulsions after 30 min.; format: functional
Procedure, shortened: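 Mice (male Carworth Farms No. 1) got ip doses of 30, 100 or 300 mg/kg (600 mg/kg for one agent), checked at 0.5 h. Pentylenetetrazole 85 mg/kg as a 0.5% solution was injected sc in the posterior midline, then the animal was watched for 30 min. Protection means no threshold seizure (clonic spasms lasting ≥5 s). Single animals per dose; scored 0–4 by dose level.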

Mus musculus [9] = species: Mus musculus; experiment: Anticonvulsant against maximal electroshock induced convulsions after 30 min.; format: functional
Procedure, shortened: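 Male Carworth Farms No. 1 mice, test agent given ip at 30, 100 and 300 mg/kg (one agent also at 600 mg/kg); read at 0.5 h. Electroshock via electrodes, with a drop of 0.9% saline in the eye first. Protection is abolition of the hind-limb tonic extension. One mouse per dose. Scored 0–4 by the lowest dose with noticeable activity.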

Mus musculus [10] = species: Mus musculus; experiment: Anticonvulsant activity was determined by rotarod toxicity test (neurologic toxicity) at an interval of 0.5 h; format: organism-based; settings: in vivo
Procedure, shortened: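 Phase I screen in male Carworth Farms No. 1 mice, ip at 30, 100 and 300 mg/kg, read at 0.5 h. Four mice per dose on a 1-in. knurled rod at 6 rpm; neurotoxicity is failure to remain on it for 1 min. Scored 0–4: 0 = none at 600 mg/kg, then 1–4 = activity at 600, 300, 100 or 30 mg/kg.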

Mus musculus [11] = species: Mus musculus; experiment: Anticonvulsant activity was determined by maximum-induced convulsions electroshock seizure test (Phase II Pharmacological Evaluation); format: functional
[12] = Protectivity index is the ratio of TD50 /MES ED50 from Phase-II evaluation; format: functional; procedure, shortened: as §1
Mus musculus [13] = species: Mus musculus; experiment: Anticonvulsant activity was determined by maximum-induced convulsions electroshock seizure test (Phase IV Pharmacological Evaluation); format: functional
Mus musculus [14] = experiment: Anticonvulsant activity was determined by subcutaneous pentylenetetrazole seizure test (Phase IV Pharmacological Evaluation); format: functional; settings: sc; procedure, shortened: as §2
Mus musculus [15] = species: Mus musculus; experiment: Anticonvulsant activity was determined by maximum-induced convulsions electroshock seizure test (Phase III Pharmacological Evaluation); format: functional
[16] = Protectivity index is the ratio of TD50 /MES ED50 from Phase-IV evaluation; format: functional; procedure, shortened: as §2

SMILES | MET (Mus musculus [8]) | MES (Mus musculus [9]) | Toxicity (Mus musculus [10]) | further results
CCC1(C)CC(=O)NC1=O (stereo unspecified) [ETHOSUXIMIDE] | – | – | – | ED50 (Mus musculus [1]): 243 mg/kg; ED50 (Mus musculus [2]): 130 mg/kg; ED50 (Mus musculus [3]): 130 mg/kg; ED50 (Mus musculus [4]): 192 mg/kg; ED50 (Mus musculus [5]): 459 mg/kg; TD50 [6]: 441 mg/kg; TD50 [7]: 879 mg/kg
CC(NC(=O)C(C)(C)C)C(=O)NCc1ccccc1 (stereo unspecified) | 2 | 2 | 0 | –
CC(C)C(=O)NC(C)C(=O)NCc1ccccc1 (stereo unspecified) | 0 | 0 | 0 | –
CSCCC(NC(C)=O)C(=O)NCc1ccccc1 (stereo unspecified) | 0 | 2 | 0 | –
CC(=O)NC(C(=O)NCc1ccccc1)(c1ccccc1)c1ccccc1 | 0 | 0 | 0 | –
CC(=O)NCC(=O)NCc1ccccc1 | 0 | 2 | 2 | –
CC(=O)NCCC(=O)NCc1ccccc1 | 0 | 0 | 0 | –
CC(=O)NC(Cc1ccccc1)C(=O)NCc1ccccc1 (stereo unspecified) | 0 | 0 | 0 | –
CC(=O)NC(C)C(=O)NCc1cccc(F)c1 (stereo unspecified) | 0 | 3 | 0 | ED50 (Mus musculus [11]): 77.4 mg/kg; ED50 (Mus musculus [3]): 142 mg/kg; Protective Index [12]: > 6.46
CNC(=O)C(C)NC(C)=O (stereo unspecified) | 0 | 0 | 0 | –
CC(=O)NC(C)C(=O)NC(c1ccccc1)c1ccccc1 (stereo unspecified) | 0 | 0 | 0 | –
CC(=O)NC(C)C(=O)NCC(=O)NCc1ccccc1 (stereo unspecified) (Ac-[ξA]-Gly-NHBn) | 0 | 0 | 0 | –
CC(=O)NC(C(=O)NCc1ccccc1)C(C)C (stereo unspecified) | 0 | 2 | 0 | –
CCCC(CCC)C(=O)O [VALPROIC ACID] | – | – | – | ED50 (Mus musculus [1]): 387 mg/kg; ED50 (Mus musculus [11]): 272 mg/kg; ED50 (Mus musculus [13]): 665 mg/kg; ED50 (Mus musculus [2]): 149 mg/kg; ED50 (Mus musculus [3]): 149 mg/kg; ED50 (Mus musculus [4]): 388 mg/kg; ED50 (Mus musculus [5]): 360 mg/kg
COc1cccc(CNC(=O)C(C)NC(C)=O)c1 (stereo unspecified) | 0 | 2 | 0 | –
CC(=O)NC(C)C(=O)NCc1ccccc1 (stereo unspecified) | 0 | 3 | 1 | ED50 (Mus musculus [1]): 134 mg/kg; ED50 (Mus musculus [14]): 266 mg/kg; ED50 (Mus musculus [11]): 76.5 mg/kg; ED50 (Mus musculus [15]): 123 mg/kg; ED50 (Mus musculus [5]): 205 mg/kg; Protective Index [12]: 5.93; Protective Index [16]: > 8.15
CC(=O)NCC(C)C(=O)NCc1ccccc1 (stereo unspecified) | 0 | 2 | 0 | –
CC(=O)NC(C(=O)NCc1ccccc1)c1ccccc1 (stereo unspecified) | 0 | 4 | 2 | ED50 (Mus musculus [11]): 20.3 mg/kg; ED50 (Mus musculus [13]): 46.7 mg/kg; TD50 [6]: 96.9 mg/kg; TD50 [7]: 241 mg/kg; Protective Index [12]: 4.77; Protective Index [16]: 5.17
CC(=O)NCC(=O)NC(C)C(=O)NCc1ccccc1 (stereo unspecified) (Ac-Gly-[ξA]-NHBn) | 0 | 0 | 0 | –
